For data set [1], the target named is T1, N-arachidonyl glycine receptor (Homo sapiens, UniProt Q14330).
T1 sequence (Q14330 whole entry): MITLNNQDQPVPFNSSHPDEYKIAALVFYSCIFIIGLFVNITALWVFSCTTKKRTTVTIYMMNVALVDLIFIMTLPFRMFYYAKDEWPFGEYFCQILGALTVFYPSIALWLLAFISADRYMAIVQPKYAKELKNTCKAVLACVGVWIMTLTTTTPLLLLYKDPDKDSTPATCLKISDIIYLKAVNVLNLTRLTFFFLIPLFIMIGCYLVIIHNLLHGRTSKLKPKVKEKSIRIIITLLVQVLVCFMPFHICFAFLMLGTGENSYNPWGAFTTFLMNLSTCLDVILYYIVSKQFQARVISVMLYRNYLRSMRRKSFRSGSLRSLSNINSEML
Put plainly: Inverse agonist activity at human GPR18 expressed in CHO cells assessed as inhibition of 7.5 uM THC-mediated beta-arrestin recruitment after 90 mins by beta-galactosidase reporter gene assay. It counts as cell-based. In general terms: Recruitment of arrestin is a read-out of receptor activation apart from second messengers.

Data set [2] addresses T2, Cannabinoid receptor 2 (Homo sapiens, UniProt P34972). Put plainly: Displacement of [3H]-CP55940 from human CB2 receptor expressed in CHO cells. It counts as cell-based. A digest of the protocol:
(§1)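 Competition binding against agonist radioligand [3H]CP55,940 at CB1 or CB2 receptors. Compound stocks in DMSO, final DMSO 2.5%. Ki from concentration–inhibition curves; three independent experiments in duplicate.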
(In general: Displacement assays read how much labelled ligand stays bound in the presence of the test substance.)

For the next data set, the target named is Cannabinoid receptor 1 (Homo sapiens, UniProt P21554). Put plainly: Displacement of [3H]-CP55940 from human CB1 receptor expressed in CHO cells. It counts as cell-based. The following applies: for inhibition: concentration not given here. A digest of the protocol: as §1
The target of data set [3] is T3, G-protein coupled receptor 55 (Homo sapiens, UniProt Q9Y2T6). Description: Antagonist activity at human GPR55 expressed in CHO cells assessed as inhibition of LPI-mediated beta-arrestin recruitment after 90 mins by beta-galactosidase reporter gene assay. It counts as cell-based. A digest of the protocol:
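CHO cells stably expressing GPR55; PathHunter β-galactosidase complementation. 20,000 cells/well seeded in Opti-MEM with 2% FCS and selection antibiotics, 24 h at 37 °C. Compounds added in PBS with 10% DMSO and 0.1% BSA, 90 min at 37 °C, against a constant 1 μM LPI. Galacton-Star/Emerald-II lysis reagent for 60 min at rt, then luminescence read. IC50 from three independent experiments in duplicate.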

Data set [4] deals with T3, G-protein coupled receptor 55. Description: Antagonist activity at human GPR55 expressed in CHO cells assessed as inhibition of LPI-mediated beta-arrestin recruitment at 10 uM after 90 mins by beta-galactosidase reporter gene assay relative to control. Format: cell-based. A digest of the protocol: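 PathHunter β-galactosidase β-arrestin assay in CHO cells stably expressing GPR55. Cells incubated 24 h at 37 °C before use. Screening at 10 μM compound against 1 μM LPI, 90 min at 37 °C. Chemiluminescent Galacton-Star detection for 60 min at rt. Result given as % inhibition; three independent experiments in duplicate.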

The target in data set [5] is T1, N-arachidonyl glycine receptor. Description: Antagonist activity at human GPR18 expressed in CHO cells assessed as inhibition of […] uM THC-mediated beta-arrestin recruitment after 90 mins by beta-galactosidase reporter gene assay. It counts as cell-based.
Data set [6] in a line: Solubility of the compound in water. It counts as physicochemical. The conditions noted are these: buffer.
Data set [7] concerns the target T2, Cannabinoid receptor 2. Put plainly: Antagonist activity at human CB2 receptor expressed in CHO cells assessed as inhibition of forskolin-induced cAMP accumulation incubated for 5 mins followed by forskolin challenge measured after 15 mins by liquid scintillation counting analysis in presence of [3H]cAMP. Format: functional, cell-based. The method, boiled down:
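CHO cells stably expressing human CB2; adenylate cyclase inhibition measured as intracellular cAMP, quantified by a cAMP competition binding assay; three independent experiments in duplicate.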
For orientation: Changes in cAMP serve as a functional read-out for many G protein-coupled receptors.

A further data set deals with L6. Description: Cytotoxicity against rat L6 cells assessed as growth inhibition after 70 hrs by Alamar Blue assay. It counts as cell-based. The following applies: L6, 70 h.

Molecules are shown by their SMILES. pIC50, pKi: −log10 of the molar value. Calls of active or inactive are those of the source. The calls are words filed in the database; no cut-off is given here. Some results are limits rather than exact numbers.

Cannabinoid receptor 1, sequence (P21554 whole entry): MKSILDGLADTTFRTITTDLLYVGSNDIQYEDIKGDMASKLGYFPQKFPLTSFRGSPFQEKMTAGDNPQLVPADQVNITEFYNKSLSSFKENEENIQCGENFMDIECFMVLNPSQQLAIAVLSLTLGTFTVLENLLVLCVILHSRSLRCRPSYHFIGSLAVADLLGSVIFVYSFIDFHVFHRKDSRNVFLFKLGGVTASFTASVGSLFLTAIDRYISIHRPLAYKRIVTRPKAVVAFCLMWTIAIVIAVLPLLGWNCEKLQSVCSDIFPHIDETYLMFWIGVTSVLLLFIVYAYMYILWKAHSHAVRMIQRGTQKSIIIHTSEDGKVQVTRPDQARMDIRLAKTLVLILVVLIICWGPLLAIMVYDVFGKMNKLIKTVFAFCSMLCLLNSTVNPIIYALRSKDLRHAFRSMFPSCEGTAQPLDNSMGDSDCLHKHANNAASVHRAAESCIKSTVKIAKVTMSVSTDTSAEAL
T2 sequence (P34972 whole entry): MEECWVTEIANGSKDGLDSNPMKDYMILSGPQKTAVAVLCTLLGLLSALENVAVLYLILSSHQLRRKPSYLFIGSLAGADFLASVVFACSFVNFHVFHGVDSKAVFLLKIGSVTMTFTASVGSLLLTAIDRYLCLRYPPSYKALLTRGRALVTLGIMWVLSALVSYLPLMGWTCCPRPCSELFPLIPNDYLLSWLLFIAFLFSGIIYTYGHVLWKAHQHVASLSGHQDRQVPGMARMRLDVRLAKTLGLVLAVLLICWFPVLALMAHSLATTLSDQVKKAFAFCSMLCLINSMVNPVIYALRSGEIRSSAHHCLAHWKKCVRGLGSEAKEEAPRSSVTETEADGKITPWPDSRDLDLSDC
T3 sequence (Q9Y2T6 whole entry): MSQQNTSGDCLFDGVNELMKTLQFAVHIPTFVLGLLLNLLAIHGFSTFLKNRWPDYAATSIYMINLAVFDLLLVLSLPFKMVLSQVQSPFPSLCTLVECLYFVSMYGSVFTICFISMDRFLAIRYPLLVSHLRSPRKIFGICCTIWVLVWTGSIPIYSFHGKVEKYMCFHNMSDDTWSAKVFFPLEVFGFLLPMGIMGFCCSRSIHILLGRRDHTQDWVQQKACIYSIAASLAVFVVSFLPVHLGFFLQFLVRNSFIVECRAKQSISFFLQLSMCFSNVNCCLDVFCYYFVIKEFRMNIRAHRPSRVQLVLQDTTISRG

Consider `COC(C)(C)/C=C/C[C@]1(C)[C@@H](O)CC[C@@]2(C)[C@H]1CC[C@H]1Cc3c([nH]c4ccccc34)[C@@]12C`, for which the pIC50 in data set [1] was 4.87; in data set [3], less than 5.00. Besides, the pKi on Cannabinoid receptor 2 [2] and at Cannabinoid receptor 1 was less than 5.00 throughout. Moreover, the values for the inhibition (at Cannabinoid receptor 2 [2] (concentration not given here); at Cannabinoid receptor 1; in data set [4]) were 33%, 39% and 31%, respectively.

In the case of `CC(C)=CCC[C@]1(C)[C@@H](O)CC[C@@]2(C)[C@H]1CC[C@H]1Cc3c([nH]c4ccccc34)[C@@]12C` [EMINDOLE SB], the pKi at Cannabinoid receptor 2 [2] was 5.65; at Cannabinoid receptor 1 it was 5.15. Also, the pIC50 in data set [5] and in data set [3] was less than 5.00 in each case. The inhibition in [4] came out at 12%.

`CC(C)=CCC[C@]1(C)[C@@H](O[C@@H]2O[C@H](CO)[C@@H](O)[C@H](O)[C@@H]2O)CC[C@@]2(C)[C@H]1CC[C@H]1Cc3c([nH]c4ccccc34)[C@@]12C`: the solubility entry in data set [6] is given as “soluble”. For the same compound, the pKi at Cannabinoid receptor 2 [2] and at Cannabinoid receptor 1 was 4.97 throughout. For the same compound, the inhibition on Cannabinoid receptor 1 was determined as 30%; in data set [4], 13%. Moreover, at Cannabinoid receptor 2 [7], the inhibition result was “Active”. The negative logarithm of the IC50 (pIC50) in data set [5] is less than 5.00; in [3], less than 5.00; in the data set on L6, 4.24.

For `CC(C)=C[C@H]1C[C@]2(C)[C@H](CC[C@@]3(C)[C@H]2CC[C@H]2Cc4c([nH]c5ccccc45)[C@@]23C)O1`, the pIC50 is 5.00 in data set [1] and less than 5.00 in data set [3]. The pKi is 5.32 at Cannabinoid receptor 2 [2] and 5.36 at Cannabinoid receptor 1. Further, the inhibition in data set [4] worked out at 0%.

For orientation: pIC50 means −log10 of the IC50, conventionally taken in molar units. As a reminder, the pKi is −log10 of the Ki, conventionally taken in molar units. Lower therefore signals a high Ki. A word on the inhibition: it is how much of the control response was suppressed.

For the origin of these results see ChEMBL document CHEMBL3120089, “Indoloditerpenes from a marine-derived fungal strain of Dichotomomyces cejpii with antagonistic activity at GPR18 and cannabinoid receptors” (J Nat Prod, 2014).
